Assay results from ChEMBL document CHEMBL1127493, “Glycylcyclines. 1. A new generation of potent antibacterial agents through modification of 9-aminotetracyclines” (1994).
In brackets after ≈: the same amount, converted by molar mass.

Columns and labels:
Assay type in all cases: functional
Escherichia coli [1] = assay: In vitro minimum inhibitory concentration against Escherichia coli J3272 (tet C efflux).
In short: (§1)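 Agar dilution on Mueller–Hinton II agar; inoculum (1-5) × 10^5 CFU/mL; antibiotic concentrations 32–0.004 µg/mL; plates incubated 18 h at 35 °C in forced-air incubator. MIC taken as lowest concentration inhibiting growth of the test organism (tetracycline-sensitive and tetracycline-resistant strains).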

Enterococcus faecalis = assay: In vitro minimum inhibitory concentration against Enterococcus faecalis ATCC 29212.; in short: as §1
Staphylococcus aureus [2] = assay: In vitro minimum inhibitory concentration against Staphylococcus aureus UBMS 90-3 (sensitive).; in short: as §1
Escherichia coli [3] = assay: In vitro minimum inhibitory concentration against Escherichia coli PRP-1 (tet A efflux).; in short: as §1
Escherichia coli [4] = assay: In vitro minimum inhibitory concentration against Escherichia coli UBMS 88-1 (tet B efflux).; in short: as §1
Escherichia coli [5] = assay: In vitro minimum inhibitory concentration against Escherichia coli UBMS 90-5 (sensitive).; in short: as §1
Escherichia coli [6] = assay: In vitro minimum inhibitory concentration against Escherichia coli UBMS 90-4 (tet M ribosomal protection).; in short: as §1
Staphylococcus aureus [7] = assay: In vitro minimum inhibitory concentration against Staphylococcus aureus smith (sensitive).; in short: as §1
Staphylococcus aureus [8] = assay: In vitro minimum inhibitory concentration against Staphylococcus aureus UBMS 90-1 (tet M ribosomal protection).; in short: as §1
Staphylococcus aureus [9] = assay: In vitro minimum inhibitory concentration against Staphylococcus aureus UBMS 88-7 (tet K efflux).; in short: as §1
Escherichia coli [10] = assay: In vitro minimum inhibitory concentration against Escherichia coli J3272 (tet D efflux).; in short: as §1

SMILES | MIC (Escherichia coli [1]) [µg/mL] | MIC (Enterococcus faecalis) [µg/mL] | MIC (Staphylococcus aureus [2]) [µg/mL] | MIC (Escherichia coli [3]) [µg/mL] | MIC (Escherichia coli [4]) [µg/mL] | MIC (Escherichia coli [5]) [µg/mL] | MIC (Escherichia coli [6]) [µg/mL] | MIC (Staphylococcus aureus [7]) [µg/mL] | MIC (Staphylococcus aureus [8]) [µg/mL] | MIC (Staphylococcus aureus [9]) [µg/mL] | MIC (Escherichia coli [10]) [µg/mL]
CCN(CC)c1cc(NC(C)=O)c(O)c2c1CC1CC3[C@H](N(C)C)C(=O)C(C(N)=O)=C(O)[C@@]3(O)C(=O)C1=C2O (stereo partly drawn) | > 32 | 0.25 (≈ 0.461 µM) | 0.12 (≈ 0.221 µM) | > 32 | 32 (≈ 59 µM) | 32 (≈ 59 µM) | 32 (≈ 59 µM) | 0.12 (≈ 0.221 µM) | 2 (≈ 3.69 µM) | 2 (≈ 3.69 µM) | 
CC(=O)Nc1ccc2c(c1O)C(O)=C1C(=O)[C@]3(O)C(O)=C(C(N)=O)C(=O)[C@@H](N(C)C)C3CC1C2.O=S(=O)(O)O (stereo partly drawn) | > 32 | 0.25 | 0.12 | > 32 | > 32 | 8 | 8 | 0.12 | 2 | 32 | 0.5
CN(C)c1cc(NC(=O)CN)c(O)c2c1CC1CC3[C@H](N(C)C)C(=O)C(C(N)=O)=C(O)[C@@]3(O)C(=O)C1=C2O.O=C(O)C(F)(F)F (stereo partly drawn) | 32 | 0.25 | 0.5 | 32 | 2 | 2 | 1 | 1 | 2 | > 32 | 2
CC(=O)Nc1cc(I)c2c(c1O)C(O)=C1C(=O)[C@]3(O)C(O)=C(C(N)=O)C(=O)[C@@H](N(C)C)C3CC1C2.O=S(=O)(O)O (stereo partly drawn) | > 128 | 0.25 | 0.12 | > 128 | > 128 | 16 | > 128 | 0.12 | 1 | 16 | 
CN(C)CC(=O)Nc1cc(I)c2c(c1O)C(=O)C1=C(O)[C@]3(O)C(O)=C(C(N)=O)C(=O)[C@@H](N(C)C)C3CC1C2.Cl (stereo partly drawn) | 4 | 0.06 | 0.12 | 8 | 1 | 2 | 1 | 0.25 | 0.5 | 4 | 0.5
CN(C)CC(=O)Nc1cc(N(C)C)c2c(c1O)C(=O)C1=C(O)[C@]3(O)C(O)=C(C(N)=O)C(=O)[C@@H](N(C)C)C3CC1C2.Cl (stereo partly drawn) | 1 | 0.06 | 0.06 | 2 | 0.25 | 0.25 | 0.25 | 0.12 | 0.25 | 2 | 0.12
CCN(CC)c1cc(NC(=O)CN(C)C)c(O)c2c1CC1CC3[C@H](N(C)C)C(=O)C(C(N)=O)=C(O)[C@@]3(O)C(=O)C1=C2O.Cl (stereo partly drawn) | 4 | 0.25 | 0.5 | 4 | 1 | 1 | 1 | 0.5 | 0.5 | 1 | 0.5
CN(C)[C@@H]1C(=O)C(C(N)=O)=C(O)[C@@]2(O)C(=O)C3=C(O)c4c(O)c(N)cc(I)c4CC3CC12.O=S(=O)(O)O (stereo partly drawn) | > 32 | 0.12 | 0.03 | > 32 | > 32 | 4 | > 32 | < 0.015 | 0.5 | 0.5 | 
CN(C)c1cc(N)c(O)c2c1CC1CC3[C@H](N(C)C)C(=O)C(C(N)=O)=C(O)[C@@]3(O)C(=O)C1=C2O.Cl (stereo partly drawn) | 16 | 0.25 | 0.06 | 4 | 32 | 0.5 | 8 | 0.06 | 0.5 | 0.25 | 8
CN(C)CC(=O)Nc1ccc2c(c1O)C(=O)C1=C(O)[C@]3(O)C(O)=C(C(N)=O)C(=O)[C@@H](N(C)C)C3CC1C2.Cl (stereo partly drawn) | 0.5 | 0.03 | 0.06 | 1 | 0.25 | 0.12 | 0.12 | 0.12 | 0.12 | 1 | 0.12
CCN(CC)c1cc(NC=O)c(O)c2c1CC1CC3[C@H](N(C)C)C(=O)C(C(N)=O)=C(O)[C@@]3(O)C(=O)C1=C2O (stereo partly drawn) | 32 (≈ 60.5 µM) | 0.06 (≈ 0.114 µM) | 0.03 (≈ 0.0568 µM) | 32 (≈ 60.5 µM) | 16 (≈ 30.3 µM) | 0.5 (≈ 0.946 µM) | 8 (≈ 15.1 µM) | 0.03 (≈ 0.0568 µM) | 0.5 (≈ 0.946 µM) | 0.25 (≈ 0.473 µM) | 
CN(C)c1ccc(O)c2c1C[C@H]1C[C@H]3[C@H](N(C)C)C(O)=C(C(N)=O)C(=O)[C@@]3(O)C(O)=C1C2=O [MINOCYCLINE] | 4 (≈ 8.74 µM) |  | 0.12 (≈ 0.262 µM) | 4 (≈ 8.74 µM) | 16 (≈ 35 µM) | 1 (≈ 2.19 µM) | > 32 | 0.12 (≈ 0.262 µM) | 4 (≈ 8.74 µM) | 0.25 (≈ 0.546 µM) | 8 (≈ 17.5 µM)
CN(C)[C@@H]1C(O)=C(C(N)=O)C(=O)[C@@]2(O)C(O)=C3C(=O)c4c(O)cccc4[C@@](C)(O)[C@H]3C[C@@H]12 [TETRACYCLINE] | > 32 |  | 0.25 (≈ 0.563 µM) | 32 (≈ 72 µM) | > 32 | 1 (≈ 2.25 µM) | > 32 | 0.25 (≈ 0.563 µM) | > 32 | > 32 | 32 (≈ 72 µM)

The next lines start with the values.

MIC (Escherichia coli [1]) [µg/mL] | MIC (Enterococcus faecalis) [µg/mL] | MIC (Staphylococcus aureus [2]) [µg/mL] | MIC (Escherichia coli [3]) [µg/mL] | MIC (Escherichia coli [4]) [µg/mL] | MIC (Escherichia coli [5]) [µg/mL] | MIC (Escherichia coli [6]) [µg/mL] | MIC (Staphylococcus aureus [7]) [µg/mL] | MIC (Staphylococcus aureus [8]) [µg/mL] | MIC (Staphylococcus aureus [9]) [µg/mL] | MIC (Escherichia coli [10]) [µg/mL] | SMILES
> 32 | 0.5 | < 0.015 | 32 | > 32 | 1 | 16 | 0.03 | 8 | 4 |  | CN(C)[C@@H]1C(=O)C(C(N)=O)=C(O)[C@@]2(O)C(=O)C3=C(O)c4c(ccc(N)c4O)CC3CC12.O=S(=O)(O)O (stereo partly drawn)
> 32 | 0.25 (≈ 0.486 µM) | 0.25 (≈ 0.486 µM) | > 32 | > 32 | 8 (≈ 15.5 µM) | 4 (≈ 7.77 µM) | 0.25 (≈ 0.486 µM) | 1 (≈ 1.94 µM) | 8 (≈ 15.5 µM) |  | CC(=O)Nc1cc(N(C)C)c2c(c1O)C(O)=C1C(=O)[C@]3(O)C(O)=C(C(N)=O)C(=O)[C@@H](N(C)C)C3CC1C2 (stereo partly drawn)
4 | 0.12 | 0.03 | 2 | 2 | 1 | 32 | 0.03 | 2 | 0.06 |  | CCN(CC)c1cc(N)c(O)c2c1CC1CC3[C@H](N(C)C)C(=O)C(C(N)=O)=C(O)[C@@]3(O)C(=O)C1=C2O.Cl (stereo partly drawn)
> 32 | 0.06 | < 0.015 | > 32 | 32 | 0.25 | 1 | 0.03 | 1 | > 32 |  | CN(C)[C@@H]1C(=O)C(C(N)=O)=C(O)[C@@]2(O)C(=O)C3=C(O)c4c(ccc(NC=O)c4O)CC3CC12.O=S(=O)(O)O (stereo partly drawn)
> 32 | 0.03 (≈ 0.0599 µM) | 0.03 (≈ 0.0599 µM) | 16 (≈ 32 µM) | > 32 | 0.25 (≈ 0.499 µM) | 1 (≈ 2 µM) | 0.03 (≈ 0.0599 µM) | 0.06 (≈ 0.12 µM) | 4 (≈ 7.99 µM) | 8 (≈ 16 µM) | CN(C)c1cc(NC=O)c(O)c2c1CC1CC3[C@H](N(C)C)C(=O)C(C(N)=O)=C(O)[C@@]3(O)C(=O)C1=C2O (stereo partly drawn)
> 32 | 0.25 | 0.03 | > 32 | > 32 | 0.5 | 32 | 0.03 | 4 | 16 |  | CN(C)[C@@H]1C(=O)C(C(N)=O)=C(O)[C@@]2(O)C(=O)C3=C(O)c4c(O)c(NC=O)cc(I)c4CC3CC12.O=S(=O)(O)O (stereo partly drawn)
